Lipid droplet = inhibitors of hepatocyte lipid droplet formation, primary screen, imaging, high-throughput imaging, BODIPY stain | AML12 mouse hepatocytes, oleate lipid droplets | inhibition, % at 6.5 µM | 240,000 compounds, 0.4% hits | AID 1656, 2009;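 active means lipid droplet intensity inhibited by at least 50%, with more than 500 cells counted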
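material = mouse AML12 hepatocyte cell line, fixed after treatment | also added = 100 µM oleic acid challenge | doses = compound at 6.5 µM only | schedule = overnight exposure | technique = Image-based BODIPY and DAPI two-channel analysis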
MC4R ag barr = MC4R agonists recruiting beta-arrestin, primary screen, cell-based, luminescence, agonist arm of biased-ligand search; Melanocortin receptor 4 (Homo sapiens), P32245; activation, % at 8.9 µM; 360,000 compounds, 0.98% hits; U2OS MC4R beta-arrestin complementation; percent of melanotan II response, DMSO zero;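 active means activation above a per-plate cutoff, the mean activation of sample wells on that plate plus 3 SD, cut at about 8% in these data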
NTR1 agonist = agonists of human NTR1, primary screen, imaging, U2OS cells, beta-arrestin-GFP, high content | NTR1-U2OS beta-arrestin-GFP spot imaging, agonist mode | activation, % at 20 µM | 330,000 compounds, 0.17% hits;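 active means activation at or above 40% of the spot to cytoplasm intensity ratio, with at least 20 cells analyzed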
MC4R antag cAMP = MC4R antagonists of cAMP signaling, primary screen, cell-based, TR-FRET, antagonist arm of biased-ligand search. MC4R-expressing cells, MTII-stimulated cAMP, LANCE TR-FRET. Melanocortin receptor 4 (Homo sapiens), P32245. inhibition, % at 6.5 µM. 360,000 compounds, 0.48% hits;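 active means inhibition above its plate's cutoff, the mean of tested wells on that plate plus 3 SD, cut at about 29% in these data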
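material = U2OS cells stably expressing human melanocortin 4 receptor (MC4R) | also added = Melanotan II challenge | dosing = single nominal compound dose of 6.5 µM | detection = TR-FRET with Eu-cAMP and labeled anti-cAMP, 671 nm | replication = singlicate | timing = compound 30 min, challenge 1 h, detection 1 h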
PREPL inhibitor = PREPL enzyme inhibitors, primary screen, biochemical, fluorescence polarization | Prolyl endopeptidase-like (Homo sapiens), Q4J6C6 | recombinant PREPL, fluorescence polarization activity-based probe | inhibition, % at 5.96 µM | 320,000 compounds, 0.68% hits; in the data active means inhibition above about 43%
Target sequence (Q4J6C6 whole entry, looked up): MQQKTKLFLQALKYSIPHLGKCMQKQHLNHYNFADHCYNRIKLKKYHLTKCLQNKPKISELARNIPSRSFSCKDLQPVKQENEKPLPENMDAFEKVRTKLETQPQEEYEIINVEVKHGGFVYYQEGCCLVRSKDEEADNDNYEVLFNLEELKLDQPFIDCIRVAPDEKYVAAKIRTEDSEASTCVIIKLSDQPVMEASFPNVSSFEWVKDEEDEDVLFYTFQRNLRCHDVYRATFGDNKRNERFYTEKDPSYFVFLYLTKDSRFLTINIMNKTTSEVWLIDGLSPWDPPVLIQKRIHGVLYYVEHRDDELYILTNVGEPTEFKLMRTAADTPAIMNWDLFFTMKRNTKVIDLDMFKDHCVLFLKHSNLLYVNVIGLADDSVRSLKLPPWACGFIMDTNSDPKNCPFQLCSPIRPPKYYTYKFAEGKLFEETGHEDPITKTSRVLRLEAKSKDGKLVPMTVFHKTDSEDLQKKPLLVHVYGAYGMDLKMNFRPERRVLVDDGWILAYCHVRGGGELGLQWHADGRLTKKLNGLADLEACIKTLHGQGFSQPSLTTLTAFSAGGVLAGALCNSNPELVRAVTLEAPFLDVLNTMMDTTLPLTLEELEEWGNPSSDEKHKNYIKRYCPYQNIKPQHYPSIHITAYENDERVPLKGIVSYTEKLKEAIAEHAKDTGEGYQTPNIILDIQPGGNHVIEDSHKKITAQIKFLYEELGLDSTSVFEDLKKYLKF
m5-HT2A agonist = mouse Htr2a agonists via beta-arrestin recruitment, primary screen, cell-based, luminescence; activation, % at 7.6 µM; 5-hydroxytryptamine receptor 2A (Mus musculus), P35363; 360,000 compounds, 0.66% hits; CHO-K1 mHTR2A beta-arrestin complementation; percent of 30 µM serotonin response;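 active means activation above a run cutoff, the mean activation of all tested compounds plus 3 SD, cut at about 14% in these data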
MC4R barr conf = MC4R beta-arrestin agonists, retest, confirmation, cell-based, luminescence, U2OS; shares compounds with MC4R ag barr; U2OS MC4R beta-arrestin recruitment; scaled DMSO 0%, Melanotan II 100%; activation, % at 8.9 µM; 2,400 compounds, 31% hits;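 active means mean activation across replicates above the hit cutoff set in the earlier primary screen, cut at about 8% in these data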
MOR-DOR barr ag = agonists of MOR-DOR heterodimerization, counter-screen for MC4R biased agonist project, cell-based, luminescence; U2OS PathHunter beta-arrestin, beta-gal luminescence; percent of deltorphin B response, DMSO zero; 2,400 compounds, 5.8% hits; activation, % at 9.2 µM; shares compounds with MC4R ag barr;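 active means mean activation across replicates exceeds the hit threshold derived in the earlier primary screen, cut at about 18% in these data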
Large screens that a line does not name were inactive (follow-up assays come after a bar, where shown); ! = repeats disagree. Rows were chosen to be rich in hits. Some 2.7% of all compounds tested hit in one or more screens of this group.

COc1ccc(CNc2oc(COc3ccccc3Cl)nc2C#N)cc1	none
CCC(=O)N1CCC1(C)C(=O)Nc1cnc2ccccc2c1 (stereo unspecified)	none (no result: Lipid droplet, NTR1 agonist, PREPL inhibitor)
Nc1c(C(=O)Nc2ccccc2Cl)nnn1-c1ccc2c(c1)OCCO2	MC4R ag barr 16 | MC4R barr conf inactive | MOR-DOR barr ag inactive
Cc1cc(C(=O)Nc2sc(C)c(-c3ccc(F)cc3)c2C(N)=O)no1	MC4R ag barr 13 (no result: Lipid droplet) | MC4R barr conf inactive | MOR-DOR barr ag inactive
CCOC(=O)C1=C(c2ccccc2)NC(N)=NC1c1ccc(OCc2ccc(Cl)cc2)c(OC)c1 (stereo unspecified)	MC4R ag barr 11.7 | MC4R barr conf 11.0 | MOR-DOR barr ag inactive
CCCNc1c(NS(=O)(=O)c2ccc(C(C)(C)C)cc2)c(=O)oc2ccccc12	MC4R ag barr 11 | MC4R barr conf inactive | MOR-DOR barr ag inactive
OC(c1ccc(Cl)cc1)c1ncc(-c2ccc(Oc3ccccc3)cc2)[nH]1 (stereo unspecified)	none (no result: Lipid droplet, NTR1 agonist, PREPL inhibitor)
CCCc1ccc(C(=O)Cn2nc(C(=O)O)c3ccccc3c2=O)cc1	MC4R ag barr 10.0 | MC4R barr conf inactive | MOR-DOR barr ag inactive
O=C(CSCc1ccccc1)Nc1ccccc1C(=O)Nc1ccc(C(=O)O)cc1	none
O=C(O)/C=C/C(=O)Nc1ccc(Oc2ccccc2)cc1	none
O=C(CNCC1CCCCC1)Nc1ccc(OC(F)(F)F)cc1	MC4R ag barr 14.6 | MC4R barr conf inactive | MOR-DOR barr ag inactive
O=C(Nc1ccc(Cl)cc1)Nc1nnc(Cc2ccc([N+](=O)[O-])cc2)s1	none
COc1cccc(-c2cnc3c(NC(C)=O)cc(-c4cc(OC)c(OC)c(OC)c4)cn23)c1	MC4R ag barr 29.0 (no result: Lipid droplet, NTR1 agonist, PREPL inhibitor) | MC4R barr conf 21.2 | MOR-DOR barr ag inactive
COc1ccc(C(=O)Nc2ccccc2-c2nnn(CC(=O)NCc3ccco3)n2)cc1	MC4R ag barr 11 (no result: Lipid droplet) | MC4R barr conf 10 | MOR-DOR barr ag inactive
C[C@@H]1CN([C@@H](C)CO)C(=O)c2cccc(NC(=O)Nc3ccc4c(c3)OCO4)c2O[C@H]1CN(C)S(=O)(=O)c1cn(C)cn1	none (no result: Lipid droplet)
Cc1nc2ccc(C(=O)NCCCN3CCCC3=O)cn2c1N(C)C(=O)CCc1ccccc1	none (no result: Lipid droplet, NTR1 agonist, PREPL inhibitor)
O=C(Nc1ccc2nn(-c3ccccc3)nc2c1)c1cccs1	MC4R ag barr 10 | MC4R barr conf inactive | MOR-DOR barr ag inactive
COc1ccc(-c2nnc3ccc(SCC(=O)Nc4nccs4)nn23)cc1OC	none
O=C(CSc1ncnc2nc[nH]c12)Nc1nnc(SCc2ccc(Cl)c(Cl)c2)s1	MC4R ag barr 16 | MC4R barr conf inactive | MOR-DOR barr ag inactive
COc1ccc(NC(=O)COC(=O)CCC2CCCCC2)cc1	MC4R ag barr 9.9 (no result: Lipid droplet) | MC4R barr conf inactive | MOR-DOR barr ag inactive
CCCCOc1ccc(/C=N/NC(=S)Nc2cc(C)ccc2C)cc1	MC4R ag barr 11.7 | MC4R barr conf inactive | MOR-DOR barr ag inactive
COc1ccc(-c2cc(NC(C)=O)c3ncc(-c4ccc(F)cc4)n3c2)cc1OC	MC4R ag barr 22 (no result: Lipid droplet, NTR1 agonist, PREPL inhibitor) | MC4R barr conf 26 | MOR-DOR barr ag inactive
Cc1cccc(NC(=O)COn2nnc3ccc(S(C)(=O)=O)cc32)c1	none
COc1cc(-c2cc(C(=O)Nc3ccncc3)c3ccccc3n2)cc(OC)c1OC	none (no result: Lipid droplet)
NC(c1csc(NC(=O)Nc2ccc(OC(F)(F)F)cc2)n1)C1CCCCC1 (stereo unspecified)	none (no result: Lipid droplet, NTR1 agonist, PREPL inhibitor)
Cc1ccc(C)c(C(=O)COC(=O)C(C)N2C(=O)C3C4CCC(C4)C3C2=O)c1 (stereo unspecified)	none (no result: PREPL inhibitor)
O=C(CCCl)N(Cc1nc2ccccc2c(=O)[nH]1)Cc1cccs1	none
NC(=O)COc1ccc2cc(-c3ccccc3)c(=O)oc2c1	none
Cc1cccnc1C(NC(=O)C1CCN(CCOc2ccc(Cl)cc2Cl)CC1)c1ccc(Cl)cc1 (stereo unspecified)	MC4R ag barr 34 (no result: Lipid droplet, NTR1 agonist, PREPL inhibitor) | MC4R barr conf 17 | MOR-DOR barr ag inactive
COCCn1c(SCC(=O)NC2CCCC2)nnc1-c1ccco1	none
COC(=O)c1ccccc1NC(=O)c1cccc(NC(=O)CSCc2ccccc2)c1C	MC4R ag barr 18 | MC4R barr conf inactive | MOR-DOR barr ag inactive
Nc1c(C(=O)Nc2ccc3c(c2)OCCO3)nnn1CCc1ccccc1	none (no result: Lipid droplet)
O=C(OCC(=O)N1CCCCCC1)c1ccc(F)cc1F	none (no result: Lipid droplet, PREPL inhibitor)
COc1cccc(NC(=O)c2cccs2)c1	none
C=CCOc1ccc(/C=N/N2C(=O)C(CC(=O)Nc3ccc(F)cc3F)SC2=NC)cc1 (stereo unspecified)	MC4R ag barr 11 | MC4R barr conf inactive | MOR-DOR barr ag inactive
c1nc(NCc2ccc3c(c2)OCO3)c2cc(-c3ccoc3)ccc2n1	none (no result: Lipid droplet)
COc1ccc(OC)c(NC(=O)NCCc2cccc(Cl)c2)c1	none
Cc1ccc(CC2S/C(=N/c3ccccn3)NC2=O)cc1 (stereo unspecified)	MC4R ag barr 14.4 | MC4R barr conf inactive | MOR-DOR barr ag inactive
O=C(Nc1ccc(Oc2ccccc2)cc1)C1CCCN(c2ncccn2)C1 (stereo unspecified)	MC4R ag barr 9.9 (no result: Lipid droplet) | MC4R barr conf inactive | MOR-DOR barr ag inactive
CCOc1ccc(NC(=O)CSc2nc(-c3cccs3)cc(C(F)(F)F)n2)c([N+](=O)[O-])c1	MC4R ag barr 15.9 | MC4R barr conf 26.0 | MOR-DOR barr ag inactive
CCOC(=O)c1c(C)n(-c2ccc(C)cc2)c2ccc(OCC(O)CNCC3CCCO3)cc12 (stereo unspecified)	MC4R ag barr 13 | MC4R barr conf 17 | MOR-DOR barr ag inactive
Cc1ccccc1OC1(C)CCN(Cc2ccc(-c3ccccn3)cc2)C1 (stereo unspecified)	MC4R ag barr 15 (no result: Lipid droplet, NTR1 agonist, PREPL inhibitor) | MC4R barr conf inactive | MOR-DOR barr ag inactive
Cc1cccc(C(=O)N[C@H](C(=O)NCCc2ccc(S(N)(=O)=O)cc2)C(C)C)c1	none

Bioassay records: PubChem BioAssay, several laboratories
